According to PubChem BioAssay AID588386 (Southern Research Specialized Biocontainment Screening …, 2011):
pIC50: −log10 of the molar value. Calls of active or inactive are those of the source.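 How the source made its calls: active means phage lysis blocked by at least 50% at any tested dose; inconclusive means replicate wells disagree with each other; inactive means the rest.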

Tested on: not listed separately
Assay: protection of E. coli UTI89 from phage lysis – set 6, capsule biogenesis inhibitor project, dose response (AID 588386)
Conditions: E. coli UTI89 K1F phage lysis inhibition, OD600; at 100 µM (top of the series)
In short: (§1)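 Assay system: E. coli UTI89 (K1) and kpsM mutant. Input: overnight bacterial cultures diluted 1:100 into wells. Medium: LB growth medium. Read-out: phage lysis judged from OD600 3 h after phage infection. Times: 1.25 h compound pre-phage, 3 h lysis read, 37 °C shaking. Measured by: absorbance at 600 nm (OD600).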

**Q.** Which inhibition of phage lysis does the source give for `O=C(Nc1ccccc1F)c1ccc2ncsc2c1` here?
**A.** 0.6% (inactive)

**Q.** With `O=C(Nc1ccc(Cl)cc1)c1ccc2ncsc2c1` as the compound, how does the inhibition of phage lysis read?
**A.** 1.47% (inactive)

**Q.** With `COC(=O)c1ccc(NC(=O)c2ccc3[nH]ccc3c2)cc1` as the compound, how does the inhibition of phage lysis read?
**A.** 0.87% (inactive)

**Q.** With `COc1ccc(NC(=O)c2ccc3nc[nH]c3c2)cc1` as the compound, how does the inhibition of phage lysis read?
**A.** 0.32% (inactive)

**Q.** For `O=C(Nc1ccc(F)cc1)c1ccc2ncccc2c1`, which inhibition of phage lysis is on record?
**A.** 0.3% (inactive)

**Q.** Which inhibition of phage lysis does the source give for `O=C(Nc1ccncc1)c1ccc2[nH]ccc2c1` here?
**A.** 0.29% (inactive)

**Q.** With `O=C(Nc1ccc(Br)cc1)c1ccc2ncsc2c1` as the compound, how does the inhibition of phage lysis read?
**A.** 0% (inactive)

**Q.** For `O=C(Nc1ccccc1F)c1ccc2[nH]ccc2c1`, which inhibition of phage lysis is on record?
**A.** 0.33% (inactive)

**Q.** Which inhibition of phage lysis does the source give for `O=C(Nc1cccc(F)c1)c1ccc2nc[nH]c2c1` here?
**A.** 0% (inactive)

**Q.** Which inhibition of phage lysis does the source give for `O=C(Nc1ccc(F)cc1)c1ccc2nc[nH]c2c1` here?
**A.** 0.99% (inactive)

**Q.** With `O=C(Nc1ccc(C(F)(F)F)cc1)c1ccc2[nH]ccc2c1` as the compound, how does the inhibition of phage lysis read?
**A.** -0.66% (inactive)

**Q.** For `O=C(Nc1ccc(Br)cc1)c1ccc2nc[nH]c2c1`, which inhibition of phage lysis is on record?
**A.** 0% (inactive)

**Q.** For `COC(=O)c1ccc(NC(=O)c2ccc3ncsc3c2)cc1`, which inhibition of phage lysis is on record?
**A.** 11.5% (inactive)

**Q.** Which inhibition of phage lysis does the source give for `O=C(Nc1ccc(Br)cc1)c1ccc2[nH]ccc2c1` here?
**A.** 1.16% (inactive)

**Q.** With `COc1ccc(NC(=O)c2ccc3[nH]ccc3c2)cc1` as the compound, how does the inhibition of phage lysis read?
**A.** -14.7% (inactive)

**Q.** For `O=C(Nc1cccc(F)c1)c1ccc2ncsc2c1`, which inhibition of phage lysis is on record?
**A.** 0.9% (inactive)

**Q.** Which inhibition of phage lysis does the source give for `Cc1ccc(NC(=O)c2ccc3[nH]ccc3c2)cc1` here?
**A.** -2.3% (inactive)

**Q.** Which inhibition of phage lysis does the source give for `O=C(Nc1ccccn1)c1ccc2nc[nH]c2c1` here?
**A.** 0% (inactive)

**Q.** With `O=C(NCc1ccco1)c1ccc2ncsc2c1` as the compound, how does the inhibition of phage lysis read?
**A.** 0.88% (inactive)

**Q.** Which inhibition of phage lysis does the source give for `O=C(Nc1ccc(Cl)cc1)c1ccc2ncccc2c1` here?
**A.** 1.19% (inactive)

**Q.** With `Cc1ccc(NC(=O)c2ccc3ncsc3c2)cc1` as the compound, how does the inhibition of phage lysis read?
**A.** 0% (inactive)

**Q.** For `O=C(NCc1ccco1)c1ccc2nc[nH]c2c1`, which inhibition of phage lysis is on record?
**A.** 0% (inactive)

**Q.** Which inhibition of phage lysis does the source give for `COc1ccc(NC(=O)c2ccc3ncsc3c2)cc1` here?
**A.** 3.54% (inactive)

**Q.** With `O=C(Nc1ccc(C(F)(F)F)cc1)c1ccc2ncsc2c1` as the compound, how does the inhibition of phage lysis read?
**A.** 16.7% (inactive)

**Q.** Which inhibition of phage lysis does the source give for `O=C(Nc1ccccn1)c1ccc2ncccc2c1` here?
**A.** 1.21% (inactive)

**Q.** Which inhibition of phage lysis does the source give for `O=C(Nc1ccc(C(F)(F)F)cc1)c1ccc2nc[nH]c2c1` here?
**A.** -0.68% (inactive)

**Q.** For `O=C(Nc1ccc(Cl)cc1)c1ccc2[nH]ccc2c1`, which inhibition of phage lysis is on record?
**A.** 0.86% (inactive)

**Q.** For `O=C(Nc1ccccc1F)c1ccc2ncccc2c1`, which inhibition of phage lysis is on record?
**A.** -2.29% (inactive)

**Q.** For `O=C(Nc1ccccc1F)c1ccc2nc[nH]c2c1`, which inhibition of phage lysis is on record?
**A.** 0.34% (inactive)

**Q.** Which inhibition of phage lysis does the source give for `O=C(Nc1cccc(F)c1)c1ccc2[nH]ccc2c1` here?
**A.** -0.99% (inactive)

**Q.** For `O=C(Nc1cccnc1)c1ccc2ncccc2c1`, which inhibition of phage lysis is on record?
**A.** 0.61% (inactive)

**Q.** For `O=C(NCc1ccco1)c1ccc2[nH]ccc2c1`, which inhibition of phage lysis is on record?
**A.** 0.86% (inactive)

**Q.** For `O=C(Nc1ccc(Cl)cc1)c1ccc2nc[nH]c2c1`, which inhibition of phage lysis is on record?
**A.** -0.32% (inactive)

**Q.** With `O=C(Nc1cccnc1)c1ccc2[nH]ccc2c1` as the compound, how does the inhibition of phage lysis read?
**A.** 0.87% (inactive)

**Q.** Which inhibition of phage lysis does the source give for `O=C(Nc1ccc(F)cc1)c1ccc2ncsc2c1` here?
**A.** -0.68% (inactive)

**Q.** With `O=C(Nc1cccc(F)c1)c1ccc2ncccc2c1` as the compound, how does the inhibition of phage lysis read?
**A.** -1.15% (inactive)

**Q.** With `O=C(NCc1ccco1)c1ccc2ncccc2c1` as the compound, how does the inhibition of phage lysis read?
**A.** 0.91% (inactive)

**Q.** With `O=C(Nc1ccncc1)c1ccc2ncccc2c1` as the compound, how does the inhibition of phage lysis read?
**A.** 0% (inactive)

**Q.** Which inhibition of phage lysis does the source give for `O=C(Nc1ccc(F)cc1)c1ccc2[nH]ccc2c1` here?
**A.** -0.29% (inactive)

**Q.** Which inhibition of phage lysis does the source give for `O=C(Nc1cccnc1)c1ccc2ncsc2c1` here?
**A.** 1.77% (inactive)

Tested on: E. coli UTI89 K1F phage lysis inhibition, OD600
Assay: as above
Conditions: not given
In short: as §1

**Q.** With `O=C(Nc1ccncc1)c1ccc2ncsc2c1` as the compound, how does the pIC50 read?
**A.** 5.79
